Key:
MS2 coat protein [1] = test: apparent Kd, MS2 coat protein; higher = weaker binding; RNA-MaP array; theophylline 2 mM where present
In short: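 The titrant was SNAP-549-labelled MS2 coat protein, run from 0.7 or 1.5 nM in doubling steps to 3 µM. It was applied to designs transcribed by stalled E. coli RNA polymerase on Illumina sequencing-chip clusters, without ligand first and then with constant ligand, in 100 mM Tris-HCl pH 7.5, 80 mM KCl, 4 mM MgCl2, BSA, DTT, yeast tRNA and Tween-20. The apparent Kd is the median of filtered per-cluster binding-curve fits, with green signal normalised to red-channel RNA signal and control-cluster median Fmax.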

MS2 coat protein [2] = test: apparent Kd, MS2 coat protein; higher = weaker binding; RNA-MaP array
In short: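 Designs measured on fewer than 10 clusters were excluded from the data. The rest were RNAs transcribed from sequenced DNA templates on an Illumina sequencing chip and incubated at room temperature, with or without input ligand, with fluorescently labeled MS2 coat protein at 1.5 nM to 3 μM for 0.8–1.5 h at the lowest to 10–20 min at the highest concentrations. Apparent Kd is the median of the per-cluster binding-curve fits.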

[3] = designed as: OFF switch for theophylline, no ligand
[4] = ligand present: theophylline, designed as: OFF switch for theophylline
[5] = designed as: ON switch for theophylline, no ligand
[6] = ligand present: theophylline, designed as: ON switch for theophylline
[7] = designed as: OFF switch for flavin mononucleotide, no ligand
[8] = ligand present: flavin mononucleotide, designed as: OFF switch for flavin mononucleotide
[9] = designed as: ON switch for flavin mononucleotide, no ligand
[10] = ligand present: flavin mononucleotide, designed as: ON switch for flavin mononucleotide

Sequence: CGAUGAUGAAGGGAUACCAGAAAUGGUAUUCCUUUAUUUCUUACAUGAGGAUCACCCAUGUUCCCUUGGCAGCUUUUUAUCAUCG
- apparent Kd (MS2 coat protein [1]; [3]): 75.7 nM
- apparent Kd (MS2 coat protein [1]; [4]): 117 nM

Sequence: AUAUGGCGAGAUGAUACCAGACACAUGAGGAUCACCCAUGUUGAUGGUAAGUCUGCAUAUGUCCCUUGGCAGCAUAGCGACAUAU
- apparent Kd (MS2 coat protein [1]; [3]): 8.27 nM
- apparent Kd (MS2 coat protein [1]; [4]): 20.8 nM

Sequence: GCACUACAUGAGGAUCACCCAUGUGCAGAUACCAGAGGUGUAUGCCUCCCUUGGCAGCUGAGUAGGUCUGGAGGGCUAUUGGUUU
- apparent Kd (MS2 coat protein [1]; [5]): 17.6 nM
- apparent Kd (MS2 coat protein [1]; [6]): 23.5 nM

Sequence: AGCUCAUAGAGUGAUACCAGACUACAUGAGGAUCACCCAUGUUACUUUUAAAUAUCAUUUGUCCCUUGGCAGCACAUGAAGAGCA
- apparent Kd (MS2 coat protein [1]; [3]): 13.6 nM
- apparent Kd (MS2 coat protein [1]; [4]): 12.7 nM

Sequence: ACACAUGAGGAUCACCCAUGUUCAAUAGAUACCAGUGAUACGGUGCACCCUUGGCAGCUGUUGCUGAGUGAUGGUUCCCUCGGAA
- apparent Kd (MS2 coat protein [1]; [5]): 55.2 nM
- apparent Kd (MS2 coat protein [1]; [6]): 77.7 nM

Sequence: UUUACAUGAGGAUCACCCAUGUGCCAUGAUACCAGACAUGAAAAUGUCCCUUGGCAGCAUGAAGGUACCUCAUCGGGAAACCGAA
- apparent Kd (MS2 coat protein [1]; [5]): 134 nM
- apparent Kd (MS2 coat protein [1]; [6]): 247 nM

Sequence: GAUGAACUAUGUGAUACCAGACAACAUGAGGAUCACCCAUGUGCGCGUCGUCCUCUGCCUGUCCCUUGGCAGCGUAUAGUUUAUC
- apparent Kd (MS2 coat protein [1]; [3]): 60.3 nM
- apparent Kd (MS2 coat protein [1]; [4]): 124 nM

Sequence: CAACAAGUAACUGAUACCAGUGUACUGACAUGAGGAUCACCCAUGUUGGGUUUUGUUGUACACCCUUGGCAGCAGAAUCUUGUUG
- apparent Kd (MS2 coat protein [1]; [3]): 60.7 nM
- apparent Kd (MS2 coat protein [1]; [4]): 82.5 nM

Sequence: AGUGUAUCCAUCGAUACCAGCCACCACCGAUAGACCACAUGAGGAUCACCCAUGUUGGGUGGCCCUUGGCAGCGGUGGCUGUGUA
- apparent Kd (MS2 coat protein [1]; [5]): 287 nM
- apparent Kd (MS2 coat protein [1]; [6]): 1190 nM

Sequence: AGCAGUACAACAGAUACCAGACUUUUAAUGCCUCUAAUUACAUGAGGAUCACCCAUGUUUGUCCCUUGGCAGCUGUUGUACUGCA
- apparent Kd (MS2 coat protein [1]; [3]): 136 nM
- apparent Kd (MS2 coat protein [1]; [4]): 211 nM

Sequence: UCCUUGGAGUCAGGAUAUGUCGACAACGGAAUGACAGAAGGGACUUGGCAGCUUAAUUCUUCAGUACAUGAGGAUCACCCAUGU
- apparent Kd (MS2 coat protein [2]; [7]): 9.35 nM
- apparent Kd (MS2 coat protein [2]; [8]): 9.19 nM

Sequence: GAUUCGCAGUCGGCCGCCACUAACAUGAGCUGCUAGUUAUUAUCACAUGAGGAUCACCCAUGUCUUAGGACCGGGACAACCUGUU
- apparent Kd (MS2 coat protein [2]; designed as: ON switch for tryptophan, no ligand): 77.7 nM
- apparent Kd (MS2 coat protein [2]; ligand present: tryptophan, designed as: ON switch for tryptophan): 71 nM

Sequence: CGAAGACAUGAGGAUCACCCAUGUAAGGAUAUUCAAAGAGCGCACCUGAAUGCCCUAUGAAGAAGGUACCGGGC
- apparent Kd (MS2 coat protein [2]; [7]): 69.9 nM
- apparent Kd (MS2 coat protein [2]; [8]): 52.1 nM

Sequence: CCGGCGGAAGGAUAUUGCGAUGACCACAUGAGGAUCACCCAUGUCAACUUGAUCCGGGUACAAGAAGGUCCAGCGA
- apparent Kd (MS2 coat protein [2]; [7]): 19.3 nM
- apparent Kd (MS2 coat protein [2]; [8]): 15.9 nM

Sequence: CUCACCUCGUGGAAGGAUAUACACUUUAGCACAUGAGGAUCACCCAUGUCCGCCGCAAAUCCUAGGUAGAAGGUCCGCAACAUUCG
- apparent Kd (MS2 coat protein [2]; [9]): 23.5 nM
- apparent Kd (MS2 coat protein [2]; [10]): 18 nM

Sequence: UAGACCGAAGGAUAUACAUGAGGAUCACCCAUGUCAAGGACAUACCCACGAAAGGCACGUAGAAGGUCGGCAUA
- apparent Kd (MS2 coat protein [2]; [7]): 18.2 nM
- apparent Kd (MS2 coat protein [2]; [8]): 33.1 nM

Sequence: ACAACGUAACGAGGAUAUAAUCUAAAAGUUCGGUGACGUAGACAUGAGGAUCACCCAUGUUAGUAUUAGAAGGCGUUCGGCGGG
- apparent Kd (MS2 coat protein [2]; [7]): 14.4 nM
- apparent Kd (MS2 coat protein [2]; [8]): 41.9 nM

Sequence: AUGCUGUGAGGAUAUCAGUCCCAGAAAAGCUGGCCGCUGACUGAGAAGGCACAUGAGGAUCACCCAUGUUCAAC
- apparent Kd (MS2 coat protein [2]; [7]): 10.2 nM
- apparent Kd (MS2 coat protein [2]; [8]): 15.7 nM

Sequence: CUUUGACGUGAGAAGGUGCAGGGAAUACACAAGCAAGGAUAUCAUGCACAUGAGGAUCACCCAUGUCCUGUAACGUUUGGUGAC
- apparent Kd (MS2 coat protein [2]; [7]): 437 nM
- apparent Kd (MS2 coat protein [2]; [8]): 302 nM

Sequence: UUUUACGCAAGUAAUUCCCGGGAACCGGAUACCAGCUCCUCCAACAGCCCUUGGCAGCCGACCACAUGAGGAUCACCCAUGUUUC
- apparent Kd (MS2 coat protein [2]; [3]): 11.7 nM
- apparent Kd (MS2 coat protein [2]; [4]): 19.3 nM

Sequence: AGCAAGACCGAGUCCAAUAACAUGAGGAUCACCCAUGUGUUCGAGGAUAUUAGGACUGAUGGGACUAAGAAGGCGAUCCCUUGU
- apparent Kd (MS2 coat protein [2]; [9]): 46.5 nM
- apparent Kd (MS2 coat protein [2]; [10]): 37.2 nM

Sequence: UCAUCGAGAGAGGAUAUCGUAGCAAUUCACCAGCGAGAAGGCUCGACAUGAGGAUCACCCAUGUGGCUCCGCUU
- apparent Kd (MS2 coat protein [2]; [7]): 24.2 nM
- apparent Kd (MS2 coat protein [2]; [8]): 73.6 nM

Sequence: CCACGACUAGGAUAUACCUAUGUUCACUCGUGAUCAAGGACACAUGAGGAUCACCCAUGUAGAAGGAGUCGCUA
- apparent Kd (MS2 coat protein [2]; [7]): 8.84 nM
- apparent Kd (MS2 coat protein [2]; [8]): 10.6 nM

Sequence: UCUUUUCAACAGAAGGAAUGCAGGCGAUAUGAUUGUUUCCGUCAGACAUGAGGAUCACCCAUGUAUUAGGAUAUGUGAAACAGU
- apparent Kd (MS2 coat protein [2]; [7]): 6.2 nM
- apparent Kd (MS2 coat protein [2]; [8]): 7.15 nM

Sequence: UGAGUUUACUGAGGAUAUUCGGGUCCGACGACAUGAGGAUCACCCAUGUUAGUAAUGCUGCAAGGGAAGAAGGCAGAAAGAACU
- apparent Kd (MS2 coat protein [2]; [7]): 13.7 nM
- apparent Kd (MS2 coat protein [2]; [8]): 10.7 nM

Sequence: CACUGACAACGAGGAUAUGGUCGAGCCAGACAUGAGGAUCACCCAUGUAUCGAAAGCAAUAAACUCCAGAAGGCGUAACAGUUG
- apparent Kd (MS2 coat protein [2]; [9]): 10.4 nM
- apparent Kd (MS2 coat protein [2]; [10]): 11.6 nM

Sequence: CAUUCUUUAGUAAGGAUAUCAACUUGUUUAUAUAAUGAGAAGGUACAUGAGGAUCACCCAUGUCUCACAUCGGU
- apparent Kd (MS2 coat protein [2]; [7]): 8.72 nM
- apparent Kd (MS2 coat protein [2]; [8]): 7.9 nM

Sequence: AACUGAAGCACCUUAUGCGGCGGCAAAACCCGAGGACCGGUACGGCCGCCACUCGAGUCGCAACAUGAGGAUCACCCAUGUGUAU
- apparent Kd (MS2 coat protein [2]; designed as: OFF switch for tryptophan, no ligand): 51.3 nM
- apparent Kd (MS2 coat protein [2]; ligand present: tryptophan, designed as: OFF switch for tryptophan): 117 nM

Sequence: AAUAAGUUAGGAUAUUCAGGAGCAGCGCAAUGGUACGAGUCGAAGAAGGAACAUGAGGAUCACCCAUGUGAACC
- apparent Kd (MS2 coat protein [2]; [7]): 11.2 nM
- apparent Kd (MS2 coat protein [2]; [8]): 11.5 nM

Sequence: GAUGAGUUUAAGGAUAUGGUGCGUUGCUUCUUACCAGAAGGUAAAACAUGAGGAUCACCCAUGUGACGGGUGCC
- apparent Kd (MS2 coat protein [2]; [7]): 177 nM
- apparent Kd (MS2 coat protein [2]; [8]): 103 nM

Sequence: AAUUGUCGAGCAGGAUAUAGCUGACAGGAUAUUCAACUAACGACAUGAGGAUCACCCAUGUGUGGCUAGAAGGGCUUCAAGGCA
- apparent Kd (MS2 coat protein [2]; [9]): 15.2 nM
- apparent Kd (MS2 coat protein [2]; [10]): 11.5 nM

Sequence: CAUCAUGGGCUUGGACAAAUUGUGCUUGAUACCAGAAAUCACCGGUUCCCUUGGCAGCAACCCACAUGAGGAUCACCCAUGUGGA
- apparent Kd (MS2 coat protein [2]; [3]): 20.6 nM
- apparent Kd (MS2 coat protein [2]; [4]): 31.2 nM

Sequence: GAUCGUUGGGUAAGGAUAUAAGUUUAUUGCUUGGGUUAGAAGGUACAUGAGGAUCACCCAUGUAGGUGAGUCAC
- apparent Kd (MS2 coat protein [2]; [7]): 76.2 nM
- apparent Kd (MS2 coat protein [2]; [8]): 61.8 nM

Sequence: CUUGUGUGAGGAUAUUAGACACAAUCCGACAGCGGGAUAGUUAAGAAGGCACAUGAGGAUCACCCAUGUUGAGU
- apparent Kd (MS2 coat protein [2]; [7]): 44.2 nM
- apparent Kd (MS2 coat protein [2]; [8]): 81.2 nM

Sequence: UAUAACGAAAGAGGAUAUAUCGGCCGUCUACGGAUAGAAGGCUUUCGCUAUGGCACUGAUGAUCUACAUGAGGAUCACCCAUGU
- apparent Kd (MS2 coat protein [2]; [7]): 7.91 nM
- apparent Kd (MS2 coat protein [2]; [8]): 7.19 nM

Sequence: AGACUCCUAGCAGGAUAUGUUCAAGGAACAAAGAGAACAUGAGGAUCACCCAUGUACACAUAUGAACAGAAGGGCUGAAGAAAA
- apparent Kd (MS2 coat protein [2]; [9]): 8.24 nM
- apparent Kd (MS2 coat protein [2]; [10]): 6.66 nM
